The text below walks through data of the array DNA melting data of Ke et al. (doi:10.1101/2024.01.08.574731).

A short description of data set [1]: melting temperature; fluorescence melt of hairpins on a sequencing array, two-state fit, raised by 9.35 °C to match UV melts. The settings on record: sodium 0.088 M. The procedure, abridged:
(§1)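 Melting temperature and folding enthalpy were derived from bootstrapped two-state fits. The fitted temperatures were raised by 9.35 °C to agree with UV melts, and four replicates were combined by inverse variance. The underlying data were Cy3 fluorescence images of library hairpins, with annealed Cy3 and quencher oligos, on a sequenced MiSeq flow cell in 50 mM Na-HEPES pH 8.0, 25 mM NaCl, taken in 2.5 °C steps up to 60 °C, normalised to pre-quench Cy3 and to control constructs.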

The nature of data set [2]: folding enthalpy; higher = less favourable; fluorescence melt of hairpins on a sequencing array, two-state fit. The settings on record: sodium 0.088 M. The procedure, abridged: as §1

With GGGGTCGGAAACGGCCTC (.((.((....)).)).), in data set [1], the Tm is 51.5 °C. For the same sequence, the folding enthalpy in data set [2] is -26.4 kcal/mol.

As to GGGGTGCGAAAGCATCCC (((.(((....))).))), in data set [1], the Tm is 68.4 °C. Moreover, the folding enthalpy in data set [2] was -28.5 kcal/mol.

As for GGGGTGGGAAACCACTCC ((.((((....)))).)), the Tm in data set [1] is 54.6 °C. For the same sequence, the folding enthalpy in data set [2] was -35.1 kcal/mol.

As for GGGGTGGGAAACCATCCC (((.(((....))).))), the Tm in data set [1] is 56.6 °C. For the same sequence, the folding enthalpy in data set [2] was -41.7 kcal/mol.

Turning to GGGGTGGGAAACTACCCC (((((.(....).))))), the Tm in data set [1] turned out to be 55.8 °C. In data set [2], the folding enthalpy is -46.6 kcal/mol.

Consider GGGGTGTCGAAAGACCCC (((..(((....)))))), for which the Tm in data set [1] came out at 58.7 °C. The folding enthalpy in data set [2] was -30.4 kcal/mol.

With GGGGTTCGAAAGAAACCC (((.(((....))).))), in data set [1], the Tm worked out at 59.5 °C. Further, the folding enthalpy in data set [2] is -41.3 kcal/mol.

On to GGGGTTGGAAACAATCCC (((.(((....))).))), for which the Tm in data set [1] amounted to 52.5 °C. Further, the folding enthalpy in data set [2] is -42.4 kcal/mol.

Turning to GGGGTTGGAAACGACTCC ((.((.(....).)).)), the Tm in data set [1] was determined as 41.6 °C. For the same sequence, the folding enthalpy in data set [2] was -23.1 kcal/mol.

In the case of GGGGTTGGAAACGATCCC (((.(.(....).).))), the Tm in data set [1] turned out to be 39.1 °C. The folding enthalpy in data set [2] was -23 kcal/mol.

For the sequence GGGTAACGAAAGTTCCCC (((.(((....))).))), the Tm in data set [1] is 50.6 °C. Besides, the folding enthalpy in data set [2] was -27.4 kcal/mol.

As to GGGTAAGGAAACTTATCC ((.((((....)))).)), the Tm in data set [1] is 40.1 °C. Moreover, the folding enthalpy in data set [2] was -29.2 kcal/mol.

In the case of GGGTAAGGAAACTTGCCC (((.(((....))).))), in data set [1], the Tm came to 50.5 °C. For the same sequence, in data set [2], the folding enthalpy was -36.6 kcal/mol.

Regarding GGGTACCGAAAGGTCCC (((.(((....)))))), the Tm in data set [1] stood at 54.9 °C. Moreover, the folding enthalpy in data set [2] was -24.2 kcal/mol.

With GGGTACCGAAAGGTCCCC (((.(((....))).))), in data set [1], the Tm worked out at 55.7 °C. For the same sequence, in data set [2], the folding enthalpy is -22.9 kcal/mol.

As for GGGTACGAAAGTAGTCCC ((((((....)))..))), the Tm in data set [1] was 36.4 °C. Also, the folding enthalpy in data set [2] is -20.8 kcal/mol.

Turning to GGGTACGAAAGTATACCC ((((((....)))..))), the Tm in data set [1] was 43.9 °C. In data set [2], the folding enthalpy is -25.9 kcal/mol.

In the case of GGGTACGAAAGTATTCCC ((((((....)))..))), in data set [1], the Tm was determined as 35.5 °C. Further, the folding enthalpy in data set [2] was -20.4 kcal/mol.

For GGGTAGAAATACCC (((((....))))), the Tm in data set [1] was determined as 47.9 °C. The folding enthalpy in data set [2] was -23.1 kcal/mol.

For GGGTAGCCGAAAGGCCCC (((..(((....)))))), the Tm in data set [1] was determined as 54 °C. For the same sequence, the folding enthalpy in data set [2] is -16.1 kcal/mol.

Regarding GGGTAGCGAAAGCTTCCC (((.(((....))).))), the Tm in data set [1] came out at 56.6 °C. Further, the folding enthalpy in data set [2] is -36.5 kcal/mol.

As to GGGTAGGGAAACCTGCCC (((.(((....))).))), the Tm in data set [1] amounted to 55.7 °C. For the same sequence, the folding enthalpy in data set [2] was -45 kcal/mol.

Regarding GGGTATGGAAACATGCTC (.(.(((....))).).), the Tm in data set [1] came to 33.4 °C. In data set [2], the folding enthalpy is -23.1 kcal/mol.

As for GGGTCACCGAAAGGTCCC (((..(((....)))))), the Tm in data set [1] worked out at 38.9 °C. The folding enthalpy in data set [2] is -17.1 kcal/mol.

For GGGTCACGAAAGTGTCCC (((.(((....))).))), the Tm in data set [1] worked out at 59.6 °C. The folding enthalpy in data set [2] is -39.8 kcal/mol.

In the case of GGGTCAGGAAACTGGTCC ((..(((....)))..)), in data set [1], the Tm was 39.9 °C. Moreover, the folding enthalpy in data set [2] was -30.1 kcal/mol.

Turning to GGGTCCCGAAAGGGTCCC (((.(((....))).))), the Tm in data set [1] worked out at 64.9 °C. Moreover, in data set [2], the folding enthalpy is -31 kcal/mol.

GGGTCCGAAAGGAACCCC ((((((....)))..))): the Tm in data set [1] worked out at 61.7 °C. For the same sequence, in data set [2], the folding enthalpy was -13.9 kcal/mol.

In the case of GGGTCCGAAAGGAATCCC ((((((....)))..))), the Tm in data set [1] stood at 46.7 °C. For the same sequence, in data set [2], the folding enthalpy was -22.1 kcal/mol.

Take GGGTCCGAAAGGACTCCC ((((((....)))..))): the Tm in data set [1] worked out at 50.6 °C. Besides, the folding enthalpy in data set [2] was -11 kcal/mol.

GGGTCCGAAAGGAGGCCC ((((((....)))..))): the Tm in data set [1] was determined as 50.3 °C. In data set [2], the folding enthalpy was -18.7 kcal/mol.

For GGGTCCGGAAACGGGCTC (.(.(((....))).).), the Tm in data set [1] is 50.5 °C. The folding enthalpy in data set [2] was -21.3 kcal/mol.

For the sequence GGGTCGCCGAAAGGCCCC (((..(((....)))))), the Tm in data set [1] was found to be 46.4 °C. Moreover, the folding enthalpy in data set [2] is -11.1 kcal/mol.

In the case of GGGTCGCGAAAGCGTCCC (((.(((....))).))), the Tm in data set [1] came out at 67.1 °C. Also, in data set [2], the folding enthalpy is -29 kcal/mol.

As to GGGTCTCGAAAGAGTCCC (((.(((....))).))), in data set [1], the Tm was determined as 53.8 °C. Moreover, the folding enthalpy in data set [2] is -36.9 kcal/mol.

As to GGGTCTTCGAAAGAACCC (((..(((....)))))), the Tm in data set [1] is 40.6 °C. Further, the folding enthalpy in data set [2] was -29.2 kcal/mol.

On to GGGTGAGGAAACTCACTC (.(((((....))))).), for which the Tm in data set [1] is 53.9 °C. Also, the folding enthalpy in data set [2] is -17.8 kcal/mol.
